Measurements: ChEMBL document CHEMBL4715748, “Synthesis and biological investigation of new equatorial (β) stereoisomers of 3-aminotropane arylamides with atypical antipsychotic profile” (Bioorg Med Chem, 2016)

How the values were obtained:
D(2) dopamine receptor = D(2) dopamine receptor (Rattus norvegicus, UniProt P61169); assay: Displacement of [3H] Spiperone from rat striatum dopamine D2 receptor measured after 30 mins by liquid scintillation counter method
How it was run: (§1)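 Competition binding in rat brain tissue membranes against D2, 5-HT1A and 5-HT2A sites; Ki reported as mean ± S.E.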

[1] = biological target: T1, 5-hydroxytryptamine receptor 1A (Rattus norvegicus, UniProt P19327); assay: Displacement of [3H]-8-OH-DPAT from rat cerebral cortex 5HT1A receptor measured after 15 mins by liquid scintillation counter method
T1 sequence (P19327 whole entry): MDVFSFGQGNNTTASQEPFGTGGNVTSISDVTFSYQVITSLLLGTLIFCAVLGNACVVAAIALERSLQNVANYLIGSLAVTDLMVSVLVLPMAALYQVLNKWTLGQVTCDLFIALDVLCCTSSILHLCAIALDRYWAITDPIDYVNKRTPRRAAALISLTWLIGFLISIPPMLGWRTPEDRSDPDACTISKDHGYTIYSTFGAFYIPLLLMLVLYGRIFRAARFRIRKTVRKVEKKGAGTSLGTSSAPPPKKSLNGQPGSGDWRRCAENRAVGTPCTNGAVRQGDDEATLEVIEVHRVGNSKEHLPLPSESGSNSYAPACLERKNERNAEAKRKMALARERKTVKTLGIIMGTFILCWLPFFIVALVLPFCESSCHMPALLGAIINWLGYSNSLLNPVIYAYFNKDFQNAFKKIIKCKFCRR

[2] = biological target: 5-hydroxytryptamine receptor 2A (Rattus norvegicus, UniProt P14842); assay: Displacement of [3H]-ketanserin from rat cerebral cortex 5HT2A receptor measured after 20 mins by liquid scintillation counter method; how it was run: as §1
[3] = biological target: Dopamine D2 receptor and Serotonin 2a receptor (D2 and 5HT2a) (Rattus norvegicus) (UniProt P61169+P14842); assay: Ratio of pKi for displacement of [3H]-ketanserin from rat cerebral cortex 5HT2A receptor measured after 20 mins by liquid scintillation counter method to pKi for displacement of [3H] Spiperone from rat striatum dopamine D2 receptor measured after 30 mins by liquid scintillation counter method
How it was run: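 Ratio of pKi values, 5-HT2A over D2, computed from competition radioligand binding in rat brain tissue.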

[4] = Effect on body temperature in Swiss Albino mouse assessed as rectal body temperature at 10 mg/kg, ip measured after 60 mins by thermometer (reference value: 0.33 to 0.61 degreeC); assay type: ADME, organism-based; settings: in vivo, 1 h
[5] = Effect on body temperature in Swiss Albino mouse assessed as rectal body temperature at 10 mg/kg, ip measured after 90 mins by thermometer (reference value: 0.18 to 0.63 degreeC); assay type: ADME, organism-based; settings: in vivo, 1.5 h
[6] = Effect on body temperature in Swiss Albino mouse assessed as rectal body temperature at 10 mg/kg, ip measured after 120 mins by thermometer (reference value: 0.15 to 1.11 degreeC); assay type: organism-based; settings: in vivo, 2 h
[7] = Effect on body temperature in Swiss Albino mouse assessed as rectal body temperature at 20 mg/kg, ip measured after 120 mins by thermometer (reference value: 0.15 to 1.11 degreeC); assay type: ADME, organism-based; settings: in vivo, 2 h
Mus musculus [8] = assay: Effect on 8-OH-DPAT-induced hypothermia in Swiss albino mouse assessed as change in rectal body temperature at 20 mg/kg, ip pretreated with compound for 45 mins followed by 8-OH-DPAT challenge and measured after 15 min by thermometer (reference value: -1.82 to -1.66 degreeC); assay type: functional, organism-based; settings: time 60.0 min
Mus musculus [9] = assay: Effect on 8-OH-DPAT-induced hypothermia in Swiss albino mouse assessed as change in rectal body temperature at 20 mg/kg, ip pretreated with compound for 45 mins followed by 8-OH-DPAT challenge and measured after 30 min by thermometer (reference value: -1.36 to -1.12 degreeC); assay type: functional, organism-based; settings: time 75.0 min
Mus musculus [10] = assay: Effect on 8-OH-DPAT-induced hypothermia in Swiss albino mouse assessed as change in rectal body temperature at 10 mg/kg, ip pretreated with compound for 45 mins followed by 8-OH-DPAT challenge and measured after 45 min by thermometer (reference value: -1.04 to -0.78 degreeC); assay type: functional, organism-based; settings: time 90.0 min
Mus musculus [11] = assay: Effect on 8-OH-DPAT-induced hypothermia in Swiss albino mouse assessed as change in rectal body temperature at 10 mg/kg, ip pretreated with compound for 45 mins followed by 8-OH-DPAT challenge and measured after 60 min by thermometer (reference value: -0.66 to -0.5 degreeC); assay type: functional, organism-based; settings: time 105.0 min
Mus musculus [12] = assay: Effect on 8-OH-DPAT-induced hypothermia in Swiss albino mouse assessed as change in rectal body temperature at 20 mg/kg, ip pretreated with compound for 45 mins followed by 8-OH-DPAT challenge and measured after 60 min by thermometer (reference value: -0.66 to -0.5 degreeC); assay type: functional, organism-based; settings: time 105.0 min
[13] = Effect on 8-OH-DPAT-induced lower lip retraction in Wistar rat at 10 mg/kg, ip pretreated with compound for 45 mins followed by 8-OH-DPAT challenge and measured after 15 mins (reference value: 2.7 to 2.8); assay type: functional; settings: time 60 min, 1 h
Mus musculus [14] = assay: Antipsychotic activity Swiss Albino mouse assessed as inhibition of DOI-induced head twitching by measuring number of episodes at 2.5 mg/kg, ip administered 30 mins prior to DOI stimulation (reference value: 19.63 to 19.88); assay type: functional; settings: 0.5 h
How it was run: (§2)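 Male Albino Swiss mice (24–28 g) were habituated to sawdust-lined cages 20 min before the first treatment. Compounds were suspended in 1% aqueous Tween 80 and given i.p. 30 min before (±)-DOI, 2.5 mg/kg i.p. in aqueous solution. Head twitches were counted blind over 20 min, n=8 per group, mean ± SEM, one-way ANOVA with Dunnett's test.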

Mus musculus [15] = assay: Antipsychotic activity Swiss Albino mouse assessed as inhibition of DOI-induced head twitching by measuring number of episodes at 5 mg/kg, ip administered 30 mins prior to DOI stimulation (reference value: 19.63 to 19.88); assay type: functional; settings: 0.5 h; how it was run: as §2
Mus musculus [16] = assay: Antipsychotic activity Swiss Albino mouse assessed as inhibition of DOI-induced head twitching by measuring number of episodes at 10 mg/kg, ip administered 30 mins prior to DOI stimulation (reference value: 19.63 to 19.88); assay type: functional; settings: 0.5 h; how it was run: as §2
[17] = Metabolic stability in pooled human liver microsomes assessed as parent compound remaining at 2.5 uM incubated for 45 mins in presence of NADPH by LC-MS analysis; assay type: ADME, Microsome; settings: read-out: Stabilty
How it was run: (§3)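 Compound at 2.5 μM (added from 100 μM stock in 50/50 acetonitrile/water) with 1 mg/mL pooled human liver microsomes and 250 μM NADPH in 0.1 M potassium phosphate pH 7.4 at 37 °C after 5-min preincubation. Sampled at 5, 10, 15, 30, 45 min into ice-cold acetonitrile with atropine internal standard; parent quantified by LC-MS (ESI+, [M+H]+); no-NADPH controls; half-time derived.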

[18] = Metabolic stability in pooled human liver microsomes at 2.5 uM measured over 45 mins in presence of NADPH by LC-MS analysis; assay type: ADME, Microsome; settings: 0.75 h; how it was run: as §3
Mus musculus [19] = assay: Antipsychotic activity Swiss Albino mouse assessed as inhibition of DOI-induced head twitching by measuring number of episodes at 1.25 mg/kg, ip administered 30 mins prior to DOI stimulation (reference value: 19.63 to 19.88); assay type: functional; settings: 0.5 h; how it was run: as §2

Chain of D(2) dopamine receptor (P61169 whole entry): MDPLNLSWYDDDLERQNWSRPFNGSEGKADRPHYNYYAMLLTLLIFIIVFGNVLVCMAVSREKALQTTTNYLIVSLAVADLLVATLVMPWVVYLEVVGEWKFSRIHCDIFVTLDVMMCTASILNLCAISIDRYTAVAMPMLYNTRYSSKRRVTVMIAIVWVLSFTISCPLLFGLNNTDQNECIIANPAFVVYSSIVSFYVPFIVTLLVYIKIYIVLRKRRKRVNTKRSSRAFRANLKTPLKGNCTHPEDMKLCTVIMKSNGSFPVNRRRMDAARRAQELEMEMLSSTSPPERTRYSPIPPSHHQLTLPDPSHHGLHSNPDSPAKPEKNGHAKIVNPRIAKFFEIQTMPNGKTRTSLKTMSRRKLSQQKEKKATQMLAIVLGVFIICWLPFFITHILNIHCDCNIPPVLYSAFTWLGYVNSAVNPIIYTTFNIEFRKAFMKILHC
Chain of 5-hydroxytryptamine receptor 2A (P14842 whole entry): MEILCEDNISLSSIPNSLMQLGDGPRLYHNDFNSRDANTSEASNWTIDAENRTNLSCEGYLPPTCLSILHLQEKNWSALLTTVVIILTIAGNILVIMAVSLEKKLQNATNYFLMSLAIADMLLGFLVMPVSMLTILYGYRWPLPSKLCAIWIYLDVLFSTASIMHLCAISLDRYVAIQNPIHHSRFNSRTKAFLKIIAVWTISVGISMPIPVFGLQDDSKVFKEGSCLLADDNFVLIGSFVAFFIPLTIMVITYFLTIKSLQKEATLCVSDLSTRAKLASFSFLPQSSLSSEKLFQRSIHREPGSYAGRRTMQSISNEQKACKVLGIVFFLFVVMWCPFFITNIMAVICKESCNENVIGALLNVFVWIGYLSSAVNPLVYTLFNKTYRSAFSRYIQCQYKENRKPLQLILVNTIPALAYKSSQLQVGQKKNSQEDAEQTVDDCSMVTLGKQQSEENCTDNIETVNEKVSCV
Chain of Dopamine D2 receptor and Serotonin 2a receptor (D2 and 5HT2a) (Rattus norvegicus) (P14842 whole entry, looked up): as the sequence (P14842 whole entry) above
Chain of Dopamine D2 receptor and Serotonin 2a receptor (D2 and 5HT2a) (Rattus norvegicus) (P61169 whole entry, looked up): as the sequence (P61169 whole entry) above

Row | SMILES | Ki (D(2) dopamine receptor) [nM] | Ki [1] [nM] | Ki [2] [nM] | Ratio pKi [3] | deltaT [4] [°C] | deltaT [5] [°C] | deltaT [6] [°C] | deltaT [7] [°C] | deltaT (Mus musculus [8]) [°C] | deltaT (Mus musculus [9]) [°C] | deltaT (Mus musculus [10]) [°C] | deltaT (Mus musculus [11]) [°C] | deltaT (Mus musculus [12]) [°C] | Activity [13] | Activity (Mus musculus [14]) | Activity (Mus musculus [15]) | Activity (Mus musculus [16]) | remaining at 0.75 h, 2.5 µM [17] [%] | Stabilty [18] | Activity (Mus musculus [19])
1 | O=C(NC1CC2CCC(C1)N2Cc1cccc(Br)c1)c1ccc2ccccc2c1 (stereo unspecified) | 11.6 | 200 | 106 | 0.88 | 0.76 | 0.64 | 1.14 | 1.23 | -1.42 | -1.37 | -1 | -0.72 | -0.58 | 2.4 | 14.5 | 13.88 | 11.88 | > 50 | Stable | –
2 | Cc1cccc(CN2C3CCC2CC(NC(=O)c2ccc4ccccc4c2)C3)c1 (stereo unspecified) | 3.3 | 182 | 231 | 0.78 | 0.73 | 0.35 | 0.27 | 0.24 | -1.9 | -2.08 | -0.48 | -0.05 | -1.5 | 2.3 | 13 | 10 | 2.38 | – | – | 15.63
3 | O=C(NC1CC2CCC(C1)N2Cc1cccc(F)c1)c1ccc2ccccc2c1 (stereo unspecified) | 214 | 211 | 102 | 1.05 | 0.53 | 0.47 | 0.74 | 0.81 | -1.67 | -1.83 | -0.97 | -0.78 | -1.08 | 2.4 | 11.38 | 3.88 | 2.38 | > 50 | Stable | 2.3
4 | O=C(NC1CC2CCC(C1)N2Cc1ccc(F)cc1)c1ccc2ccccc2c1 (stereo unspecified) | 137 | 218 | 209 | 0.97 | 0.5 | 0.44 | 0.59 | 0.54 | -1.62 | -1.6 | -0.92 | -0.73 | -1 | 2.5 | 5.75 | 5 | 5.38 | > 50 | Stable | 12.63
5 | O=C(NC1CC2CCC(C1)N2Cc1cccc(Cl)c1)c1ccc2ccccc2c1 (stereo unspecified) | 3.6 | 298 | 136 | 0.81 | 1 | 0.84 | 1.16 | 1 | -2.12 | -2.22 | -0.85 | -0.67 | -1.57 | 2.6 | 17.25 | 13.13 | 8.75 | > 50 | Stable | –
